The results in this text go back to ChEMBL document CHEMBL4513216, “Probing the Open Global Health Chemical Diversity Library for Multistage-Active Starting Points for Next-Generation Antimalarials” (ACS Infect Dis, 2020).

Molecules are shown by their SMILES.

This data set in a line: Toxicity liver stage against HepG2, at 10uM. It counts as cell-based. Also on record: test concentration 10 uM, cell line HepG2-A16-CD81EGFP. The settings on record: human, HepG2-A16-CD81EGFP cells; read-out: INHIBITION
In outline:
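Uninfected HepG2-A16-CD81EGFP cells, 3 × 10^3 per well, 1536-well, plated on prespotted compound at 10 μM final, parasite-free screening media added to match infected plates; puromycin 10 μM positive, DMSO 0.5% negative; run in parallel with 48 h PbLuc assay at 37 °C, 5% CO2; viability by CellTiter-Glo luminescence, normalized to controls.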

Regarding `O[C@H]1[C@H](NCCSc2ccccn2)c2ccccc2C12CCNCC2`, the cytotoxicity at 10 µM is -13.4%. With `Cc1ccc2cnn(CCC(=O)NCc3c(C)nn(C)c3C)c2c1` the figure was -8.19%; with `Cc1ccc(-c2nc(CN3CCOC(Cn4cncn4)C3)cs2)o1` (stereo unspecified), 4.5%; with `CCn1c(CC2CCN(C(=O)c3cc(CC(C)C)on3)CC2)n[nH]c1=O`, -2.7%. Take `CC(C)NC(=O)C1CN(C(=O)Nc2cccc(F)c2)CC12CCOCC2` (stereo unspecified): the cytotoxicity at 10 µM was -85.8%.

As to `COCCN1C[C@@H]2[C@@H](OC)CCN(S(=O)(=O)c3cccnc3)[C@@H]2C1`, the cytotoxicity at 10 µM was -71.7%. To `Cc1cccc(C)c1OC1CN(Cc2cnc(-c3ccco3)nc2)C1` belongs 6.17%; to `Cc1cnn(CC2CCCN2C(=O)c2n[nH]c3ccccc23)c1` (stereo unspecified), -9.93%. With `CCCSc1ncc(C2CC(=O)NCc3nc4ccccn4c32)cn1` (stereo unspecified) the figure was -6.53%; with `O=C(CN1CCCS(=O)(=O)CC1)NCc1ccccc1F`, 3.76%.

Take `CC(C)N1CCCC1c1cc(C(F)(F)F)[nH]n1` (stereo unspecified): the cytotoxicity at 10 µM was determined as 0.171%. Turning to `CCS(=O)(=O)N1CCc2c(COCc3ccncc3)cncc2C1`, the cytotoxicity at 10 µM was -84.1%.

In the case of `CCN(Cc1nc2c(cnn2C)c(=O)[nH]1)Cc1cccs1`, the cytotoxicity at 10 µM was determined as 1.49%. Regarding `COC(C)(C)Cn1ccnc1-c1cccc(C(C)N(C)C)c1` (stereo unspecified), the cytotoxicity at 10 µM is -3.59%. Turning to `Cn1ccc(C(=O)N2CCCC(Cc3cnc4ccccc4c3)C2)n1` (stereo unspecified), the cytotoxicity at 10 µM is -6.19%.

With `Cc1ccc(-c2nc(CN3CCn4c(nnc4C4CC4)C3)co2)c(C)c1`, the cytotoxicity at 10 µM is -24.7%.

Turning to `Cc1cc(CN2CCOC(Cn3nc(C)cc3C)C2)on1` (stereo unspecified), the cytotoxicity at 10 µM is -5.81%. To `CN(Cc1cnn(C)c1)C(=O)C1COCC(=O)N1Cc1ccccc1` (stereo unspecified) belongs -4.33%; to `CC1=Nc2c(c(=O)[nH]n2C2CCCC2)C(c2ccc(C(=O)O)cc2)S1` (stereo unspecified), -10.4%; to `Cc1ncc(CN(C)C(=O)Nc2cccc(N3CCNC3=O)c2)s1`, 9.97%. `CN1CCCn2c(nc(CNC(=O)c3ccsc3)cc2=O)C1`: the cytotoxicity at 10 µM came to 3.09%. In the case of `COC(=O)c1cccc(C(=O)N2CCN(c3cc(C)ccc3C)CC2)n1`, the cytotoxicity at 10 µM came out at 7.8%. To `CSCCc1c(-c2ccccc2)ncn1CCNc1cccnc1` belongs 5.29%; to `CN(CC(=O)N1CCC(N(C)c2ccccc2)CC1)c1cnccn1`, -6.6%; to `CC(C)C(=O)N1CCCC2(CC(C(=O)NCc3cccnc3)=NO2)C1` (stereo unspecified), -2.77%. With `CC(SCc1cc(Br)cc2cccnc12)C(N)=O` (stereo unspecified) the figure was 11.7%. To `c1ccc(COCC2CN(Cc3ccsc3)Cc3nccn3C2)nc1` (stereo unspecified) belongs -69.6%; to `NC1CCN(C(=O)c2c(F)cccc2Br)CC1`, 11.4%. As to `Cc1cccc(CN(Cc2nc3c(cnn3C)c(=O)[nH]2)C2CC2)c1`, the cytotoxicity at 10 µM is 0.914%. Take `CC1CCCN1Cc1cccc(C(=O)Nc2ccc3[nH]c(=O)oc3c2)c1` (stereo unspecified): the cytotoxicity at 10 µM is -13.4%. With `Cc1csc(CN2C[C@@H]3COC[C@]3(COCC(=O)N(C)C)C2)n1` the figure was 0.851%. To `CCC(CC)n1nc(C)cc1NC(=O)CC1CCOCC1` belongs -2.17%; to `O=C(NCCCN1CCOCC1)c1ccnc(OCc2ccccc2)c1`, -21.4%.

As to `CN(CCc1ccccc1)Cc1c(C2CCNCC2)[nH]c2ncccc12`, the cytotoxicity at 10 µM was found to be 55.5%.

With `Cn1ccnc1CN1CCC(c2nc3ccccc3n2C)CC1`, the cytotoxicity at 10 µM turned out to be 1.42%. To `Cc1cccc(OCC(=O)N2CCN(C3CCOC3=O)CC2)c1C` (stereo unspecified) belongs -15%; to `Cc1cn2c(n1)CCC(NC(=O)CCC1CC1)C2` (stereo unspecified), -9.69%; to `CCNC(=O)c1ccoc1CN1c2ccccc2CC1C` (stereo unspecified), -10.2%. With `COCCCNc1c(C#N)c2c(c3nncn13)CN(C)CC2` the figure was 5.86%; with `c1ccc(NCc2ccc(Cn3ccnc3)cc2)nc1`, 70.9%; with `O=C(CCC1CC1)N1CCC(n2cc(C3(O)CCCC3)nn2)CC1`, 9.4%. With `COc1ccc(CC(=O)N2CCCCC2Cn2cc(C)cn2)cc1F` (stereo unspecified) the figure was -14.1%; with `Cc1ccsc1CNc1ccccc1C(=O)N1CCNC(=O)C1`, -1.68%. Take `CC(C)CCC(=O)N1CCN(C(=O)c2ccc3nccn3c2)CC1`: the cytotoxicity at 10 µM was 7.42%. `COCCN1CCOCC12CCN(C(=O)c1c[nH]c3ccccc13)CC2`: the cytotoxicity at 10 µM is -69.8%. `Cc1cn2cc(C(=O)NC3CCCN(c4ncccn4)C3)ccc2n1` (stereo unspecified): the cytotoxicity at 10 µM is 12.1%. Take `COc1cccc(CNCc2ccc(F)cc2Cl)c1O`: the cytotoxicity at 10 µM was -3.3%.

Turning to `COC(=O)CNC(=O)c1cccc(C(=O)N(C)c2ccccc2)c1`, the cytotoxicity at 10 µM was 6.93%. With `O=S1(=O)CCCN1Cc1coc(-c2cccs2)n1` the figure was 17.5%.

Consider `CC(C)(C)c1noc(CCC(=O)N2CCN(Cc3ccco3)CC2)n1`, for which the cytotoxicity at 10 µM was determined as 6.11%.

With `O[C@@H]1CN(c2nc3ccccc3s2)CC[C@H]1c1ccc2c(c1)OCO2`, the cytotoxicity at 10 µM came out at 52.7%. For `O=C1COC2(CCN(Cc3ccoc3)CC2)CN1CCn1cccn1`, the cytotoxicity at 10 µM came out at 6.95%. In the case of `CN(C(=O)C(c1c(F)cccc1Cl)N(C)C)c1nccs1` (stereo unspecified), the cytotoxicity at 10 µM is -58%. For the compound `CN(C)CCN(C)S(=O)(=O)CC1CCOCC1`, the cytotoxicity at 10 µM was -5.38%.

Take `COCc1ncn(Cc2nc(-c3ccc(OC)cc3F)oc2C)n1`: the cytotoxicity at 10 µM is -92.7%. To `Cc1occc1C(=O)N1CCO[C@H]2[C@H](OCc3cccnc3)CC[C@@H]21` belongs 4.84%.

Regarding `COC(=O)C1CCN(C(=O)c2nnc3ccc(C)cc3n2)CC1`, the cytotoxicity at 10 µM was 11.7%. Take `COC(=O)c1ccc(N2CCN(C(=O)c3ccc(O)nc3)C(C)C2)cc1` (stereo unspecified): the cytotoxicity at 10 µM was -4.5%. To `COc1nc2c(cc1C(=O)NC(C)Cc1cc(C)n[nH]1)CCC2` (stereo unspecified) belongs -137%; to `COc1ncccc1CN1C[C@@H]2COC[C@]2(COCC2CC2)C1`, 5.37%. For `CCS(=O)(=O)CC(=O)NC(c1ccc(F)cc1)C1CCCC1` (stereo unspecified), the cytotoxicity at 10 µM worked out at 4.57%. Turning to `O=C(c1coc(CN2CCN(c3ccccc3F)CC2)n1)N1CCCC1`, the cytotoxicity at 10 µM was 19.2%. To `Cc1nn(C)c(C)c1NC(=O)CN1CCCC1c1noc(C2CC2)n1` (stereo unspecified) belongs -12.1%. With `COc1ccc(Cl)cc1CS(=O)(=O)CC(=O)N(C)Cc1ccccc1F` the figure was 2.53%. Consider `COc1cccc(CC(C)NC(=O)c2ccc(CNC(C)=O)cc2)c1` (stereo unspecified), for which the cytotoxicity at 10 µM is 7.21%. For `Cc1nc(C)n(CC2CCCN2Cc2cscn2)n1` (stereo unspecified), the cytotoxicity at 10 µM was -2.05%. To `c1c[nH]c(CN2CCC3(CC2)COCCN(CCN2CCCC2)C3)c1` belongs -3.86%. Regarding `Cc1cc(C)nc(Nc2cc(C3CCCN(C)C3)nc(C)n2)n1` (stereo unspecified), the cytotoxicity at 10 µM was -5.12%. `O=C(Nc1ccc(OCc2cccc(F)c2)c(F)c1)C1COCCO1` (stereo unspecified): the cytotoxicity at 10 µM worked out at 74.4%. With `CCCNC(=O)c1ncn2c1CN(CC(C)C)S(=O)(=O)c1ccccc1-2` the figure was -72%; with `CCS(=O)(=O)c1ccc(N2CCC(NC(C)=O)CC2)cc1`, 10.6%.

In the case of `CC(CN1CCOCC1)NC(=O)NCc1ccoc1` (stereo unspecified), the cytotoxicity at 10 µM is -5.52%. With `Cc1nc(CN2C[C@@H]3CN(C(=O)c4cnccn4)C[C@@H]3C2=O)cs1` the figure was -74.5%. With `COc1c(C2CCCN2C(=O)c2cccn2C)c(C)nn1C` (stereo unspecified) the figure was -1.88%.

Regarding `CC(C)CC(NC(=O)c1ccn(C)c(=O)c1)c1ccccc1` (stereo unspecified), the cytotoxicity at 10 µM was -6.76%.

Take `Cn1cc(C2COC3(CCN(C(=O)c4cccc(O)c4)CC3)C2)cn1` (stereo unspecified): the cytotoxicity at 10 µM is -73.3%. To `CCCC(NC(=O)c1ccc(OC)cc1F)c1nnn[nH]1` (stereo unspecified) belongs -7.61%. To `CC(=O)N1N=C(c2ccccc2)OC1C(=O)NCC(=O)OC(C)(C)C` (stereo unspecified) belongs -0.376%; to `O=C1Nc2ccccc2NC12CCN(c1cccc(C(F)(F)F)n1)CC2`, 2.31%; to `CNC(=O)NCC(CO)Cc1cccc(OC(F)(F)F)c1` (stereo unspecified), -1.28%. To `CCC(=O)NCC1(O)CCC(C(C)(C)C)CC1` (stereo unspecified) belongs 5.81%.

As for `Cc1cccc(Oc2nccnc2C2CCN(C(=O)C(C)(C)N)CC2)c1`, the cytotoxicity at 10 µM is -9.44%. With `O=C(N1CCCC1)N1C[C@@H]2CCNC[C@@H]21` the figure was 0.375%; with `CCOCCCNc1nc(CS(=O)(=O)c2ccccc2)cs1`, 9.75%; with `Cc1nc(C)n(CC2CCCN(CCOc3cccc(F)c3)C2)n1` (stereo unspecified), -3.18%. To `CC(=O)Nc1ccc(Oc2ccc3c(c2)OCO3)nc1` belongs -8.6%; to `O=S(=O)(Cc1ccccc1)NCc1ccco1`, 0.0906%. To `CCn1cncc1Cn1cccc(C(F)(F)F)c1=O` belongs -20.7%; to `CC(=O)N1[C@H](CN(C)C)C[C@@H]2CN(C(=O)c3ccno3)CC[C@@H]21`, 4.35%; to `c1cnc(OCc2nnc3n2CCN(CC2CC2)C3)nc1`, -1.93%.

With `Cc1cc(-c2ccc(=O)n(C3CCN(S(=O)(=O)N(C)C)CC3)n2)c(C)o1`, the cytotoxicity at 10 µM stood at 6.54%.

As for `COc1ccccc1C1(NCc2c(C)nc3c(C)cccn23)CCCC1`, the cytotoxicity at 10 µM turned out to be 15.2%. With `CCN(CC)C(=O)Cc1csc(C(C)C)n1` the figure was -1.55%; with `CCC(NCc1ccccc1C)c1ccccc1OCC(=O)NC` (stereo unspecified), 16.9%; with `Cn1cc(-c2ccc(C3CCCCN3Cc3cccnc3)cn2)cn1` (stereo unspecified), 11.6%. To `c1ccc(COC[C@H]2CCC[C@@]23CNCCO3)nc1` belongs -91.9%.
